ChEMBL document CHEMBL1158382 (Eur J Med Chem, 2009)

How the values were obtained:
Mus musculus = test: Analgesic activity in Albino mouse assessed as inhibition of acetic acid-induced writhing at 300 umol/kg, po administered 1 hr before acetic acid challenge and measured 10 mins after acetic acid challenge; format: functional
Summary of the method: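 Mice of both sexes (18–23 g) dosed orally as a suspension in 5% Arabic gum in saline; vehicle controls got an equal volume. Acetic acid 0.6% (0.1 mL/10 g) given i.p. 1 h later. Constrictions per animal counted for 20 min, starting 10 min after the injection. Value is % inhibition of constrictions versus vehicle group, mean ± SEM, N = 8–10.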

Rattus norvegicus [1] = test: Gastrointestinal toxicity in Albino rat assessed ulcer index at 300 umol/kg, po; details: in vivo
Rattus norvegicus [2] = test: Antiinflammatory activity in Albino rat assessed as inhibition of carrageenan-induced paw edema at 300 umol/kg, po administered 1 hr before carrageenan challenge and measured 3 hrs after carrageenan challenge
[3] = Ratio of IC50 for COX1 to IC50 for COX2

Compound CC1=C(CC(=O)N2CCOCC2)c2cc(F)ccc2/C1=C\c1ccc(S(C)(=O)=O)cc1 has an inhibition in vivo at 300 µmol/kg (Mus musculus) of 22%, a UI (Rattus norvegicus [1]) of 0 and an inhibition in vivo at 300 µmol/kg (Rattus norvegicus [2]) of 4%.

With CNC(=O)CC1=C(C)/C(=C/c2ccc([S+](C)[O-])cc2)c2ccc(F)cc21 (configuration not stated) the inhibition in vivo at 300 µmol/kg (Mus musculus) was 6%.

Work on Cc1ccc(Cl)c(Nc2ccccc2C(=O)NCCCCl)c1Cl yielded a Ratio IC50 [3] of 40.

CCCNC(=O)CC1=C(C)/C(=C/c2ccc(S(C)(=O)=O)cc2)c2ccc(F)cc21 showed an inhibition in vivo at 300 µmol/kg (Mus musculus) of 39%, a UI (Rattus norvegicus [1]) of 1.4 and an inhibition in vivo at 300 µmol/kg (Rattus norvegicus [2]) of 20%.

CNC(=O)CC1=C(C)/C(=C/c2ccc(S(C)(=O)=O)cc2)c2ccc(F)cc21 showed an inhibition in vivo at 300 µmol/kg (Mus musculus) of 43%, a UI (Rattus norvegicus [1]) of 0 and an inhibition in vivo at 300 µmol/kg (Rattus norvegicus [2]) of 35%.

Compound CC1=C(CC(=O)N2CCCCC2)c2cc(F)ccc2/C1=C\c1ccc(S(C)(=O)=O)cc1 has an inhibition in vivo at 300 µmol/kg (Mus musculus) of 36%, a UI (Rattus norvegicus [1]) of 0 and an inhibition in vivo at 300 µmol/kg (Rattus norvegicus [2]) of 19%.

CCCCNC(=O)CC1=C(C)/C(=C/c2ccc(S(C)(=O)=O)cc2)c2ccc(F)cc21 showed an inhibition in vivo at 300 µmol/kg (Mus musculus) of 35%, a UI (Rattus norvegicus [1]) of 2 and an inhibition in vivo at 300 µmol/kg (Rattus norvegicus [2]) of 7%.

Work on Cc1ccc(-c2cc(C(F)(F)F)nn2-c2ccc(S(N)(=O)=O)cc2)cc1 [CELECOXIB] yielded an inhibition in vivo at 300 µmol/kg (Mus musculus) of 56% and an inhibition in vivo at 300 µmol/kg (Rattus norvegicus [2]) of 35%.

With Cc1ccc(Cl)c(Nc2ccccc2C(=O)NCCOc2ccccc2)c1Cl the Ratio IC50 [3] was 440.

CC1=C(CC(=O)O)c2cc(F)ccc2/C1=C\c1ccc(S(C)(=O)=O)cc1 [EXISULIND] showed an inhibition in vivo at 300 µmol/kg (Mus musculus) of 34% and an inhibition in vivo at 300 µmol/kg (Rattus norvegicus [2]) of 48%.

COc1ccc2c(c1)c(CC(=O)Nc1cccnc1)c(C)n2C(=O)c1ccc(Cl)cc1 showed a Ratio IC50 [3] of 1300.

In the case of Cc1ccc(Cl)c(Nc2ccccc2C(=O)NOCc2ccc([N+](=O)[O-])cc2)c1Cl, the Ratio IC50 [3] is reported as 273.

With Cc1ccc(Cl)c(Nc2ccccc2C(=O)O)c1Cl the Ratio IC50 [3] was 0.72.

With CC1=C(CC(=O)Nc2ccccc2)c2cc(F)ccc2/C1=C\c1ccc(S(C)(=O)=O)cc1 the inhibition in vivo at 300 µmol/kg (Mus musculus) was 19%, the UI (Rattus norvegicus [1]) was 0 and the inhibition in vivo at 300 µmol/kg (Rattus norvegicus [2]) was 12%.

For CCN(CC)C(=O)CC1=C(C)/C(=C/c2ccc(S(C)(=O)=O)cc2)c2ccc(F)cc21, the inhibition in vivo at 300 µmol/kg (Mus musculus) was 14%, the UI (Rattus norvegicus [1]) was 1 and the inhibition in vivo at 300 µmol/kg (Rattus norvegicus [2]) was 27%.

With CC1=C(CC(=O)O)c2cc(F)ccc2/C1=C\c1ccc([S+](C)[O-])cc1 (configuration not stated) the inhibition in vivo at 300 µmol/kg (Mus musculus) was 49% and the inhibition in vivo at 300 µmol/kg (Rattus norvegicus [2]) was 67%.

For CCNC(=O)CC1=C(C)/C(=C/c2ccc(S(C)(=O)=O)cc2)c2ccc(F)cc21, the inhibition in vivo at 300 µmol/kg (Mus musculus) was 59%, the UI (Rattus norvegicus [1]) was 0 and the inhibition in vivo at 300 µmol/kg (Rattus norvegicus [2]) was 27%.

For COC(=O)CC1=C(C)/C(=C/c2ccc(S(C)(=O)=O)cc2)c2ccc(F)cc21, the inhibition in vivo at 300 µmol/kg (Mus musculus) was 21%, the UI (Rattus norvegicus [1]) was 0 and the inhibition in vivo at 300 µmol/kg (Rattus norvegicus [2]) was 15%.

For CC1=C(CC(=O)N2CCSCC2)c2cc(F)ccc2/C1=C\c1ccc(S(C)(=O)=O)cc1, the inhibition in vivo at 300 µmol/kg (Mus musculus) was 48%, the UI (Rattus norvegicus [1]) was 4 and the inhibition in vivo at 300 µmol/kg (Rattus norvegicus [2]) was 11%.
